ChEMBL document CHEMBL1629526, “4-[1-(Substituted aryl/alkyl carbonyl)-benzoimidazol-2-yl]-benzenesulfonic acids: synthesis, antimicrobial activity, QSAR studies, and antiviral evaluation” (Eur J Med Chem, 2010)
Converted amounts (≈) assume the structure as drawn.

Columns and labels:
MDCK = assay: Cytotoxicity against MDCK cells assessed as cell viability by MTS assay; type: cell-based, Canis lupus familiaris; conditions: dog, mdck
In short: (§1)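 Uninfected cultures were run in parallel with the antiviral assays. Viability was read by colorimetric formazan MTS assay.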

HeLa = assay: Cytotoxicity against human HeLa cells assessed as cell viability by MTS assay; type: cell-based; conditions: hela; in short: as §1
[1] = Cytotoxicity against human HEL cells assessed as altered cell morphology; type: cell-based
In short: (§2)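 Uninfected cell cultures run alongside the antiviral assays, exposed to serial compound dilutions and incubated at 37 °C for 2–4 days. Toxicity was scored microscopically and reported as the minimum cytotoxic concentration (MCC), the lowest concentration causing a detectable change in normal cell morphology.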

Bacillus subtilis = assay: Antimicrobial activity against Bacillus subtilis after 24 hrs by tube dilution method; type: functional
In short: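 Serial dilutions in double-strength nutrient broth (I.P.) with ciprofloxacin as reference, tube dilution, incubated 37 °C for 24 h. MIC is the lowest concentration that inhibited growth.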

Influenza B virus [2] = assay: Antiviral activity against Influenza B virus infected in MDCK cells assessed as inhibition of virus induced cytopathicity by visual scoring of CPE; type: functional, organism-based
Influenza A virus [3] = assay: Antiviral activity against Influenza A H1N1 virus subtype infected in MDCK cells assessed as inhibition of virus induced cytopathicity after 2 to 4 days by MTS assay; type: functional, organism-based
[4] = system: Vesicular stomatitis virus; assay: Antiviral activity against Vesicular stomatitis virus infected in human HeLa cells assessed as inhibition of virus induced cytopathicity by visual scoring of CPE; type: functional, organism-based
Coxsackievirus B4 [5] = assay: Antiviral activity against coxsackievirus B4 infected in human HeLa cells assessed as inhibition of virus induced cytopathicity by visual scoring of CPE; type: functional, organism-based; conditions: Enterovirus B
Influenza A virus [6] = assay: Antiviral activity against Influenza A H3N2 virus subtype infected in MDCK cells assessed as inhibition of virus induced cytopathicity by visual scoring of CPE; type: functional, organism-based
Influenza B virus [7] = assay: Antiviral activity against Influenza B virus infected in MDCK cells assessed as inhibition of virus induced cytopathicity after 2 to 4 days by MTS assay; type: functional, organism-based
[8] = system: Respiratory syncytial virus; assay: Antiviral activity against Respiratory syncytial virus infected in human HeLa cells assessed as inhibition of virus induced cytopathicity by visual scoring of CPE; type: functional, organism-based
Human alphaherpesvirus 1 [9] = assay: Antiviral activity against Herpes simplex virus 1 KOS infected in HEL cells assessed as inhibition of virus induced cytopathicity after 2 to 4 days by MTS assay; type: functional, organism-based; conditions: Human alphaherpesvirus 1, KOS
Coxsackievirus B4 [10] = assay: Antiviral activity against coxsackievirus B4 infected in human HeLa cells assessed as inhibition of virus induced cytopathicity after 2 to 4 days by MTS assay; type: functional, organism-based; conditions: Enterovirus B
Human respirovirus 3 = assay: Antiviral activity against parainfluenza-3 virus infected in african green monkey Vero cells assessed as inhibition of virus induced cytopathicity after 2 to 4 days by MTS assay; type: functional, organism-based; conditions: Human respirovirus 3, Vero
[11] = Cytotoxicity against human HeLa cells assessed as altered cell morphology; type: cell-based; in short: as §2
Vaccinia virus = assay: Antiviral activity against Vaccinia virus infected in HEL cells assessed as inhibition of virus induced cytopathicity after 2 to 4 days by MTS assay; type: functional, organism-based; conditions: Orthopoxvirus vaccinia
Candida albicans = assay: Antimicrobial activity against Candida albicans after 48 hrs by tube dilution method; type: functional
Aspergillus niger = assay: Antimicrobial activity against Aspergillus niger after 7 days by tube dilution method; type: functional; conditions: 168 h
Sindbis virus = assay: Antiviral activity against Sindbis virus infected in african green monkey Vero cells assessed as inhibition of virus induced cytopathicity after 2 to 4 days by MTS assay; type: functional, organism-based
Felid alphaherpesvirus 1 = assay: Antiviral activity against Feline herpesvirus 1 infected in cat CRFK cells assessed as inhibition of virus induced cytopathicity after 2 to 4 days by MTS assay; type: functional, organism-based; conditions: Felid alphaherpesvirus 1, CRFK
Staphylococcus aureus = assay: Antimicrobial activity against Staphylococcus aureus after 24 hrs by tube dilution method; type: functional
[12] = system: Respiratory syncytial virus; assay: Antiviral activity against Respiratory syncytial virus infected in human HeLa cells assessed as inhibition of virus induced cytopathicity after 2 to 4 days by MTS assay; type: functional, organism-based
Human alphaherpesvirus 2 = assay: Antiviral activity against Herpes simplex virus 2 G infected in HEL cells assessed as inhibition of virus induced cytopathicity after 2 to 4 days by MTS assay; type: functional, organism-based; conditions: Human alphaherpesvirus 2, strain G
Coxsackievirus B4 [13] = assay: Antiviral activity against Coxsackie virus B4 infected in african green monkey Vero cells assessed as inhibition of virus induced cytopathicity after 2 to 4 days by MTS assay; type: functional, organism-based; conditions: Enterovirus B
Feline coronavirus = assay: Antiviral activity against Feline coronavirus infected in cat CRFK cells assessed as inhibition of virus induced cytopathicity after 2 to 4 days by MTS assay; type: functional, organism-based; conditions: Alphacoronavirus 1, CRFK
[14] = Cytotoxicity against cat CRFK cells assessed as cell viability by MTS assay; type: cell-based, Felis catus; conditions: crfk; in short: as §1
[15] = system: Vesicular stomatitis virus; assay: Antiviral activity against Vesicular stomatitis virus infected in human HeLa cells assessed as inhibition of virus induced cytopathicity after 2 to 4 days by MTS assay; type: functional, organism-based
[16] = system: Vesicular stomatitis virus; assay: Antiviral activity against Vesicular stomatitis virus infected in HEL cells assessed as inhibition of virus induced cytopathicity after 2 to 4 days by MTS assay; type: functional, organism-based
Human alphaherpesvirus 1 [17] = assay: Antiviral activity against thymidine kinase deficient acyclovir-resistant Herpes simplex virus 1 KOS infected in HEL cells assessed as inhibition of virus induced cytopathicity after 2 to 4 days by MTS assay; type: functional, organism-based; conditions: Human alphaherpesvirus 1, KOS
[18] = Cytotoxicity against african green monkey Vero cells assessed as altered cell morphology; type: cell-based; conditions: chlorocebus sabaeus; in short: as §2
Escherichia coli = assay: Antimicrobial activity against Escherichia coli after 24 hrs by tube dilution method; type: functional
[19] = Cytotoxicity against MDCK cells assessed as altered cell morphology; type: cell-based, Canis lupus familiaris; conditions: dog; in short: as §2
Punta Toro virus = assay: Antiviral activity against Punta Toro virus infected in african green monkey Vero cells assessed as inhibition of virus induced cytopathicity after 2 to 4 days by MTS assay; type: functional, organism-based
Influenza A virus [20] = assay: Antiviral activity against Influenza A H1N1 virus subtype infected in MDCK cells assessed as inhibition of virus induced cytopathicity by visual scoring of CPE; type: functional, organism-based
[21] = system: Mammalian orthoreovirus 1; assay: Antiviral activity against Reovirus 1 virus infected in african green monkey Vero cells assessed as inhibition of virus induced cytopathicity after 2 to 4 days by MTS assay; type: functional, organism-based; conditions: Mammalian orthoreovirus 1, Vero
Influenza A virus [22] = assay: Antiviral activity against Influenza A H3N2 virus subtype infected in MDCK cells assessed as inhibition of virus induced cytopathicity after 2 to 4 days by MTS assay; type: functional, organism-based

Structure (SMILES) | CC50 (MDCK) [µg/mL] | CC50 (HeLa) [µg/mL] | MCC [1] [µg/mL] | MBC (Bacillus subtilis) [µg/mL] | EC50 (Influenza A virus [3]) [µg/mL] | EC50 [4] [µg/mL] | EC50 (Coxsackievirus B4 [5]) [µg/mL] | EC50 (Influenza A virus [6]) [µg/mL] | EC50 [8] [µg/mL] | EC50 (Human alphaherpesvirus 1 [9]) [µg/mL] | EC50 (Coxsackievirus B4 [10]) [µg/mL] | EC50 (Human respirovirus 3) [µg/mL] | MCC [11] [µg/mL] | EC50 (Vaccinia virus) [µg/mL] | MFC (Candida albicans) [µg/mL] | MFC (Aspergillus niger) [µg/mL] | EC50 (Sindbis virus) [µg/mL] | EC50 (Felid alphaherpesvirus 1) [µg/mL] | MBC (Staphylococcus aureus) [µg/mL] | EC50 [12] [µg/mL] | other results
Nc1ccccc1C(=O)n1c(-c2ccc(S(=O)(=O)O)cc2)nc2ccccc21 | 4.1 (≈ 10.4 µM) | > 100 | > 100 | > 50 | > 4 | > 20 | > 20 | > 4 | > 20 | > 100 | > 20 | > 4 | ≥ 20 | > 100 | 50 (≈ 127 µM) | > 50 | > 4 | > 4 | 50 (≈ 127 µM) | > 20 | EC50 (Influenza B virus [2]): > 4 µg/mL; EC50 (Influenza B virus [7]): > 4 µg/mL; EC50 (Human alphaherpesvirus 2): > 100 µg/mL; EC50 (Coxsackievirus B4 [13]): > 4 µg/mL; EC50 (Feline coronavirus): > 4 µg/mL; CC50 [14]: 11 µg/mL (≈ 28 µM); EC50 [15]: > 20 µg/mL; EC50 [16]: > 100 µg/mL; EC50 (Human alphaherpesvirus 1 [17]): > 100 µg/mL; MCC [18]: 20 µg/mL; MBC (Escherichia coli): 1.56 µg/mL (≈ 3.97 µM); MCC [19]: ≥ 4 µg/mL; EC50 (Punta Toro virus): > 4 µg/mL; EC50 (Influenza A virus [20]): > 4 µg/mL; EC50 [21]: > 4 µg/mL; EC50 (Influenza A virus [22]): > 4 µg/mL
O=C(c1ccc(O)cc1O)n1c(-c2ccc(S(=O)(=O)O)cc2)nc2ccccc21 | 54 (≈ 132 µM) | > 100 | 100 | 25 (≈ 60.9 µM) | > 4 | > 100 | > 100 | > 4 | > 100 | > 20 | > 100 | > 100 | > 100 | > 20 | 12.5 (≈ 30.5 µM) | > 50 | > 100 | > 100 | 12.5 (≈ 30.5 µM) | > 100 | EC50 (Influenza B virus [2]): > 4 µg/mL; EC50 (Influenza B virus [7]): > 4 µg/mL; EC50 (Human alphaherpesvirus 2): > 20 µg/mL; EC50 (Coxsackievirus B4 [13]): > 100 µg/mL; EC50 (Feline coronavirus): > 100 µg/mL; CC50 [14]: > 100 µg/mL; EC50 [15]: > 100 µg/mL; EC50 [16]: > 20 µg/mL; EC50 (Human alphaherpesvirus 1 [17]): > 20 µg/mL; MCC [18]: > 100 µg/mL; MBC (Escherichia coli): 1.56 µg/mL (≈ 3.8 µM); MCC [19]: 20 µg/mL; EC50 (Punta Toro virus): > 100 µg/mL; EC50 (Influenza A virus [20]): > 4 µg/mL; EC50 [21]: > 100 µg/mL; EC50 (Influenza A virus [22]): > 4 µg/mL
C=CC(=O)n1c(-c2ccc(S(=O)(=O)O)cc2)nc2ccccc21 | 14.1 (≈ 42.9 µM) | > 100 | 100 | 12.5 (≈ 38.1 µM) | > 0.8 | > 100 | > 100 | > 0.8 | > 100 | > 20 | > 100 | > 100 | > 100 | > 20 | > 50 | > 50 | > 100 | > 20 | 6.25 (≈ 19 µM) | > 100 | EC50 (Human alphaherpesvirus 2): > 20 µg/mL; EC50 (Coxsackievirus B4 [13]): > 100 µg/mL; EC50 (Feline coronavirus): > 20 µg/mL; CC50 [14]: > 82 µg/mL; EC50 [15]: > 100 µg/mL; EC50 [16]: > 20 µg/mL; EC50 (Human alphaherpesvirus 1 [17]): > 20 µg/mL; MCC [18]: > 100 µg/mL; MBC (Escherichia coli): 1.56 µg/mL (≈ 4.75 µM); MCC [19]: ≥ 0.8 µg/mL; EC50 (Punta Toro virus): > 100 µg/mL; EC50 (Influenza A virus [20]): > 0.8 µg/mL; EC50 [21]: > 100 µg/mL; EC50 (Influenza A virus [22]): > 0.8 µg/mL
